{"source": "paper PMC4127403", "about": "(Analytical chemistry, 2012)", "key": {"apoaequorin (apoAEQ)": {"target": "apoaequorin (apoAEQ) (Aequorea victoria, UniProt P07164, C152S/C159S/C187S)", "sequence (P07164 8-196 C152S/C159S/C187S)": "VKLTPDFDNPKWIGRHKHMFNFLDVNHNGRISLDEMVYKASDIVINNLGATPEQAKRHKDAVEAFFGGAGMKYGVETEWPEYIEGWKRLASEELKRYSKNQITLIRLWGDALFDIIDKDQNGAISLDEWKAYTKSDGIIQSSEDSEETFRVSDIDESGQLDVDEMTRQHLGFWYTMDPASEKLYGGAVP", "assay": "Coelenterazine dose-response curve - EC50 determination", "format": "biochemical"}, "[1]": {"target": "aequorin (AEQ), cysteine-free mutant (Aequorea victoria, UniProt P07164, C152S/C159S/C187S)", "sequence (P07164 8-196 C152S/C159S/C187S)": "as above", "assay": "AEQ bioluminescence inhibition assay", "format": "biochemical", "conditions": "for effect on bioluminescence emission of AEQ: 5.0 × 10^–10 M coelenterazine, 2 h incubation; for expected suitability for the inhibition assay: speculated, compounds not available, test planned"}, "aequorin (AEQ) [2]": {"tested_on": "aequorin (AEQ)", "assay": "Selectivity studies of the AEQ inhibition assay", "format": "biochemical, Aequorea victoria", "conditions": "1.0 × 10^−4 M compound, 5.0 × 10^−10 M coelenterazine", "method_in_brief": "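Selectivity used the optimized inhibition format with various organic compounds dissolved in DMSO. 1.21 × 10−7 M apoAEQ was incubated with 1.0 × 10−4 M compound and 5.0 × 10−10 M coelenterazine, 2 h at 4 °C. Light was triggered by Ca2+ (100 mM CaCl2, 100 mM Tris/HCl pH 7.5) and collected for 6 s. Values are the mean of three measurements ± 1 standard deviation.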"}, "aequorin (AEQ) [3]": {"tested_on": "aequorin (AEQ)", "assay": "Effect of OH-PCB on AEQ", "format": "biochemical, Aequorea victoria", "conditions": "initial experiments with apoaequorin and coelenterazine", "method_in_brief": "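ApoAEQ stock was diluted to 1.21 × 10−7 M in 30 mM Tris/HCl pH 7.5, 2 mM EDTA and charged with three-fold molar excess coelenterazine, 4 °C, 18 h. Aequorin was then mixed with test compound in DMSO at 10% or 20% v/v, with DMSO-only and buffer controls. A 10 μL portion was triggered with 50 μL 100 mM Tris/HCl pH 7.5, 100 mM CaCl2 and read on a tube luminometer.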"}, "aequorin (AEQ) [4]": {"tested_on": "aequorin (AEQ)", "assay": "AEQ bioluminescence inhibition assay in spiked tap water", "format": "biochemical, Aequorea victoria", "method_in_brief": "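Tap water was spiked with test compound standards prepared in DMSO. Same conditions as the buffer assay: 20 μL sample into 80 μL 1.21 × 10−7 M apoAEQ (30 mM Tris/HCl pH 7.5, 2 mM EDTA), 5.0 × 10−10 M final coelenterazine, triplicates, 2 h at 4 °C. Light was triggered with 100 μL 100 mM Tris/HCl pH 7.5, 100 mM CaCl2 and read for 6 s.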"}, "aequorin (AEQ) [5]": {"tested_on": "aequorin (AEQ)", "assay": "AEQ bioluminescence inhibition assay in spiked human serum", "format": "biochemical, Aequorea victoria", "method_in_brief": "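Cysteine-free apoaequorin was expressed in E. coli, secreted, and purified by DEAE and butyl HIC to >95% purity. Human serum was spiked with test compound standards in DMSO (90 μL serum + 10 μL standard). 20 μL of this was added to 80 μL 1.21 × 10−7 M apoAEQ in Buffer A with 5.0 × 10−10 M final coelenterazine, in triplicate, held 2 h at 4 °C. Ca2+/Tris pH 7.5 injection triggered light, collected for 6 s.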"}, "[6]": {"conditions": "cited from earlier work"}, "[7]": {"conditions": "fetal rat plasma and brain; cited from earlier work"}}}
{"smiles": "Oc1ccc(Cc2nc3c(Cc4ccccc4)nc(-c4ccc(O)cc4)cn3c2O)cc1", "note": "[coelenterazine]", "values": [{"measurement": "EC50", "setting": "apoaequorin (apoAEQ)", "value": 0.0618, "unit": "µM"}]}
{"smiles": "Oc1cccc(-c2ccc(Cl)cc2)c1", "note": "[3-hydroxy-4'-chlorobiphenyl]", "values": [{"measurement": "IC50", "setting": "[1]", "value": "> 2000", "unit": "µM"}, {"measurement": "effect on bioluminescence emission of AEQ", "setting": "[1]", "value": "did not produce a decrease in the bioluminescence emission of AEQ"}]}
{"smiles": "Oc1ccc(-c2c(Cl)cc(Cl)cc2Cl)cc1", "note": "[4-hydroxy-2',4',6'-trichlorobiphenyl]", "values": [{"measurement": "IC50", "setting": "[1]", "value": 15.4, "unit": "µM"}]}
{"smiles": "Oc1cccc(-c2ccc(Cl)c(Cl)c2)c1O", "note": "[2,3-dihydroxy-3',4'-dichlorobiphenyl]", "values": [{"measurement": "IC50", "setting": "[1]", "value": 550, "unit": "µM"}]}
{"smiles": "Oc1c(Cl)cc(-c2ccccc2Cl)cc1Cl", "note": "[4-hydroxy-2',3,5-trichlorobiphenyl]", "values": [{"measurement": "IC50", "setting": "[1]", "value": 290, "unit": "µM"}]}
{"smiles": "Oc1ccc(-c2ccc(Cl)c(Cl)c2)cc1O", "note": "[3,4-dihydroxy-3',4'-dichlorobiphenyl]", "values": [{"measurement": "IC50", "setting": "[1]", "value": "> 2000", "unit": "µM"}, {"measurement": "effect on bioluminescence emission of AEQ", "setting": "[1]", "value": "did not produce a decrease in the bioluminescence emission of AEQ"}]}
{"smiles": "Oc1ccc(-c2cc(Cl)ccc2Cl)cc1", "note": "[4-hydroxy-2',5'-dichlorobiphenyl]", "values": [{"measurement": "IC50", "setting": "[1]", "value": 138, "unit": "µM"}]}
{"smiles": "NC12CC3CC(CC(C3)C1)C2", "note": "[amantadine]", "values": [{"measurement": "effect on bioluminescence generated by AEQ", "setting": "aequorin (AEQ) [2]", "value": "do not decrease the bioluminescence"}]}
{"smiles": "Oc1c(Cl)cc(-c2ccc(Cl)c(Cl)c2)cc1Cl", "note": "[4-hydroxy-3,3',4',5-tetrachlorobiphenyl]", "values": [{"measurement": "IC50", "setting": "[1]", "value": 130, "unit": "µM"}, {"measurement": "effect on bioluminescence emission of AEQ", "setting": "[1]", "value": "only a small alteration of the bioluminescence signal"}]}
{"smiles": "Oc1ccc(Cl)cc1-c1cc(Cl)c(Cl)c(Cl)c1Cl", "note": "[2-hydroxy-2',3',4',5,5'-pentachlorobiphenyl]", "values": [{"measurement": "decrease of AEQ bioluminescence activity", "setting": "aequorin (AEQ) [3]", "value": 99, "unit": "%"}, {"measurement": "IC50", "setting": "[1]", "value": 0.097, "unit": "µM"}, {"measurement": "detection limit", "setting": "[1]; 5.0 × 10^−10 M coelenterazine, buffer", "value": 33, "unit": "nM"}, {"measurement": "detection limit in buffer containing HSA", "setting": "[1]; buffer containing HSA (data not shown)", "value": 3.45, "unit": "µM"}, {"measurement": "detection limit in tap water", "setting": "aequorin (AEQ) [4]", "value": 132, "unit": "nM"}, {"measurement": "detection limit in serum", "setting": "aequorin (AEQ) [5]", "value": 5.02, "unit": "µM"}]}
{"smiles": "Oc1c(Cl)cc(-c2ccc(Cl)cc2Cl)cc1Cl", "note": "[4-hydroxy-2',3,4',5-tetrachlorobiphenyl]", "values": [{"measurement": "IC50", "setting": "[1]", "value": 17.5, "unit": "µM"}]}
{"smiles": "Oc1cccc(-c2cc(Cl)ccc2Cl)c1O", "note": "[2,3-dihydroxy-2',5'-dichlorobiphenyl]", "values": [{"measurement": "IC50", "setting": "[1]", "value": 1380, "unit": "µM"}]}
{"smiles": "Oc1c(Cl)cc(-c2cc(Cl)c(Cl)cc2Cl)c(Cl)c1Cl", "note": "[4-hydroxy-2,2',3,4',5,5'-hexachlorobiphenyl]", "values": [{"measurement": "estrogenic activity", "setting": "[6]", "value": "anti-estrogenic"}, {"measurement": "expected suitability for the inhibition assay", "setting": "[1]", "value": "would be suitable for this inhibition assay"}]}
{"smiles": "Oc1c(Cl)cc(-c2ccc(Cl)c(Cl)c2)c(Cl)c1Cl", "note": "[4-hydroxy-2,3,3',4',5-pentachlorobiphenyl]", "values": [{"measurement": "estrogenic activity", "setting": "[6]", "value": "weakly estrogenic"}, {"measurement": "levels of thyroxine after exposure", "setting": "[7]", "value": "lower levels of thyroxine"}, {"measurement": "expected suitability for the inhibition assay", "setting": "[1]", "value": "would be suitable for this inhibition assay"}]}
{"smiles": "Oc1ccccc1-c1cc(Cl)c(Cl)c(Cl)c1Cl", "note": "[2 hydroxy-2',3',4',5'-tetrachlorobiphenyl]", "values": [{"measurement": "IC50", "setting": "[1]", "value": 1.33, "unit": "µM"}]}
{"smiles": "Oc1ccccc1-c1c(Cl)cc(Cl)cc1Cl", "note": "[2-hydroxy-2',4',6'-trichlorobiphenyl]", "values": [{"measurement": "IC50", "setting": "[1]", "value": 155, "unit": "µM"}]}
{"smiles": "Oc1c(Cl)ccc(Cl)c1-c1cc(Cl)c(Cl)cc1Cl", "note": "[2-hydroxy-2',3,4',5',6-pentachlorobiphenyl]", "values": [{"measurement": "IC50", "setting": "[1]", "value": 0.028, "unit": "µM"}, {"measurement": "detection limit", "setting": "[1]; best detection limit of the assay (abstract)", "value": 11, "unit": "nM"}]}
{"smiles": "CN1CCC[C@H]1c1cccnc1", "note": "[nicotine]", "values": [{"measurement": "effect on bioluminescence generated by AEQ", "setting": "aequorin (AEQ) [2]", "value": "do not decrease the bioluminescence"}]}
{"smiles": "Oc1ccc(-c2c(Cl)c(Cl)cc(Cl)c2Cl)c(Cl)c1", "note": "[4-hydroxy-2,2',3',5',6'-pentachlorobiphenyl]", "values": [{"measurement": "IC50", "setting": "[1]", "value": 9.77, "unit": "µM"}, {"measurement": "effect on bioluminescence emission of AEQ", "setting": "[1]", "value": "greatly inhibited aequorin bioluminescence"}]}
{"smiles": "O=C(O)c1cccc(Cl)c1", "note": "[3-chloro-benzoic acid]", "values": [{"measurement": "effect on bioluminescence generated by AEQ", "setting": "aequorin (AEQ) [2]", "value": "do not decrease the bioluminescence"}]}
{"smiles": "Oc1ccc(-c2cc(Cl)c(Cl)c(Cl)c2Cl)cc1Cl", "note": "[4-hydroxy-2',3,3',4',5'-pentachlorobiphenyl]", "values": [{"measurement": "IC50", "setting": "[1]", "value": 2.28, "unit": "µM"}, {"measurement": "effect on bioluminescence emission of AEQ", "setting": "[1]", "value": "greatly inhibited aequorin bioluminescence"}]}
